Measurements reported in ChEMBL document CHEMBL3576819, “Design, synthesis, biological evaluation and molecular docking studies of phenylpropanoid derivatives as potent anti-hepatitis B virus agents” (Eur J Med Chem, 2015).
pIC50: −log10 of the molar value.

Columns and labels:
Hepatitis B virus [1] = test: Antiviral activity against Hepatitis B virus infected in human HepG2.2.15 cells assessed as inhibition of HBeAg secretion at 75 uM after 6 days by ELISA; type: functional; conditions: HepG2 2.2.15, 144 h
In short: (§1)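 HepG2.2.15 cells (MEM, 10% FBS, 380 µg/ml G418) seeded at 1×10^5 cells/ml, held 24 h at 37 °C, then treated with various drug concentrations; medium with drug renewed every 3 d for up to 9 d. Culture medium sampled on days 3, 6 and 9, stored at -20 °C, and assayed for secreted antigen. Lamivudine as positive control; IC50 = 50% inhibition of secretion; means of at least two experiments.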

Hepatitis B virus [2] = test: Antiviral activity against Hepatitis B virus infected in human HepG2.2.15 cells assessed as inhibition of HBeAg secretion at 150 uM after 9 days by ELISA; type: functional; conditions: HepG2 2.2.15, 216 h; in short: as §1
Hepatitis B virus [3] = test: Antiviral activity against Hepatitis B virus infected in human HepG2.2.15 cells assessed as inhibition of HBeAg secretion at 75 uM after 9 days by ELISA; type: functional; conditions: HepG2 2.2.15, 216 h; in short: as §1
Hepatitis B virus [4] = test: Antiviral activity against Hepatitis B virus infected in human HepG2.2.15 cells assessed as cell survival at 150 uM after 9 days (reference value: 100%); type: functional; conditions: HepG2 2.2.15, 216 h
In short: (§2)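 HepG2.2.15 cells (MEM, 10% FBS, 380 µg/ml G418, 37 °C, 5% CO2) seeded at 1×10^5 cells/ml, cultured 24 h, then exposed to various drug concentrations; drug-containing medium renewed every 3 d. OD read at 450 nm after 9 days; percent cell death calculated; CC50 = concentration killing 50% of cells. Means of at least two experiments.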

[5] = Selectivity index, ratio of CC50 for human HepG2.2.15 cells to IC50 for Hepatitis B virus infected in human HepG2.2.15 cells assessed as inhibition of HBsAg secretion; type: functional
In short: (§3)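 Selectivity index computed as CC50/IC50, with CC50 from cell death of HepG2.2.15 cells after 9 days of treatment (OD 450 nm) and IC50 from 50% inhibition of HBeAg or HBsAg secretion in the same cells; medium with drug renewed every 3 d.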

Hepatitis B virus [6] = test: Antiviral activity against Hepatitis B virus infected in human HepG2.2.15 cells assessed as inhibition of HBeAg secretion at 150 uM after 3 days by ELISA; type: functional; conditions: HepG2 2.2.15, 72 h; in short: as §1
Hepatitis B virus [7] = test: Antiviral activity against Hepatitis B virus infected in human HepG2.2.15 cells assessed as cell survival at 300 uM after 9 days (reference value: 100%); type: functional; conditions: HepG2 2.2.15, 216 h; in short: as §2
Hepatitis B virus [8] = test: Antiviral activity against Hepatitis B virus infected in human HepG2.2.15 cells assessed as inhibition of HBeAg secretion at 300 uM after 3 days by ELISA; type: functional; conditions: HepG2 2.2.15, 72 h; in short: as §1
Hepatitis B virus [9] = test: Antiviral activity against Hepatitis B virus infected in human HepG2.2.15 cells assessed as inhibition of HBsAg secretion at 75 uM after 3 days by ELISA; type: functional; conditions: HepG2 2.2.15, 72 h; in short: as §1
Hepatitis B virus [10] = test: Antiviral activity against Hepatitis B virus infected in human HepG2.2.15 cells assessed as inhibition of HBsAg secretion at 150 uM after 9 days by ELISA; type: functional; conditions: HepG2 2.2.15, 216 h; in short: as §1
Hepatitis B virus [11] = test: Antiviral activity against Hepatitis B virus infected in human HepG2.2.15 cells assessed as inhibition of HBsAg secretion at 37.5 uM after 9 days by ELISA; type: functional; conditions: HepG2 2.2.15, 216 h; in short: as §1
[12] = Cytotoxicity against human HepG2.2.15 cells assessed as cell death after 9 days by MTT assay; type: cell-based, HepG2 2.2.15; in short: as §2
Hepatitis B virus [13] = test: Antiviral activity against Hepatitis B virus infected in human HepG2.2.15 cells assessed as inhibition of HBeAg secretion at 37.5 uM after 6 days by ELISA; type: functional; conditions: HepG2 2.2.15, 144 h; in short: as §1
Hepatitis B virus [14] = test: Antiviral activity against Hepatitis B virus infected in human HepG2.2.15 cells assessed as inhibition of HBsAg secretion at 75 uM after 9 days by ELISA; type: functional; conditions: HepG2 2.2.15, 216 h; in short: as §1
Hepatitis B virus [15] = test: Antiviral activity against Hepatitis B virus infected in human HepG2.2.15 cells assessed as cell survival at 75 uM after 9 days (reference value: 100%); type: functional; conditions: HepG2 2.2.15, 216 h; in short: as §2
Hepatitis B virus [16] = test: Antiviral activity against Hepatitis B virus infected in human HepG2.2.15 cells assessed as inhibition of HBsAg secretion at 150 uM after 3 days by ELISA; type: functional; conditions: HepG2 2.2.15, 72 h; in short: as §1
Hepatitis B virus [17] = test: Antiviral activity against Hepatitis B virus infected in human HepG2.2.15 cells assessed as cell survival at 37.5 uM after 9 days (reference value: 100%); type: functional; conditions: HepG2 2.2.15, 216 h; in short: as §2
Hepatitis B virus [18] = test: Antiviral activity against Hepatitis B virus infected in human HepG2.2.15 cells assessed as inhibition of HBsAg secretion at 300 uM after 6 days by ELISA; type: functional; conditions: HepG2 2.2.15, 144 h; in short: as §1
Hepatitis B virus [19] = test: Antiviral activity against Hepatitis B virus infected in human HepG2.2.15 cells assessed as inhibition of HBsAg secretion by ELISA; type: functional, organism-based; conditions: HepG2 2.2.15; in short: as §1
Hepatitis B virus [20] = test: Antiviral activity against Hepatitis B virus infected in human HepG2.2.15 cells assessed as inhibition of HBeAg secretion by ELISA; type: functional, organism-based; conditions: HepG2 2.2.15; in short: as §1
Hepatitis B virus [21] = test: Antiviral activity against Hepatitis B virus infected in human HepG2.2.15 cells assessed as inhibition of HBsAg secretion at 75 uM after 6 days by ELISA; type: functional; conditions: HepG2 2.2.15, 144 h; in short: as §1
Hepatitis B virus [22] = test: Antiviral activity against Hepatitis B virus infected in human HepG2.2.15 cells assessed as inhibition of HBeAg secretion at 37.5 uM after 9 days by ELISA; type: functional; conditions: HepG2 2.2.15, 216 h; in short: as §1
[23] = Selectivity index, ratio of CC50 for human HepG2.2.15 cells to IC50 for Hepatitis B virus infected in human HepG2.2.15 cells assessed as inhibition of HBeAg secretion; type: functional; in short: as §3
Hepatitis B virus [24] = test: Antiviral activity against Hepatitis B virus infected in human HepG2.2.15 cells assessed as inhibition of HBsAg secretion at 150 uM after 6 days by ELISA; type: functional; conditions: HepG2 2.2.15, 144 h; in short: as §1
Hepatitis B virus [25] = test: Antiviral activity against Hepatitis B virus infected in human HepG2.2.15 cells assessed as inhibition of HBeAg secretion at 300 uM after 9 days by ELISA; type: functional; conditions: HepG2 2.2.15, 216 h; in short: as §1
Hepatitis B virus [26] = test: Antiviral activity against Hepatitis B virus infected in human HepG2.2.15 cells assessed as inhibition of HBsAg secretion at 37.5 uM after 6 days by ELISA; type: functional; conditions: HepG2 2.2.15, 144 h; in short: as §1
Hepatitis B virus [27] = test: Antiviral activity against Hepatitis B virus infected in human HepG2.2.15 cells assessed as inhibition of HBsAg secretion at 37.5 uM after 3 days by ELISA; type: functional; conditions: HepG2 2.2.15, 72 h; in short: as §1
Hepatitis B virus [28] = test: Antiviral activity against Hepatitis B virus infected in human HepG2.2.15 cells assessed as inhibition of HBeAg secretion at 75 uM after 3 days by ELISA; type: functional; conditions: HepG2 2.2.15, 72 h; in short: as §1
Hepatitis B virus [29] = test: Antiviral activity against Hepatitis B virus infected in human HepG2.2.15 cells assessed as inhibition of HBeAg secretion at 150 uM after 6 days by ELISA; type: functional; conditions: HepG2 2.2.15, 144 h; in short: as §1
Hepatitis B virus [30] = test: Antiviral activity against Hepatitis B virus infected in human HepG2.2.15 cells assessed as inhibition of HBsAg secretion at 300 uM after 9 days by ELISA; type: functional; conditions: HepG2 2.2.15, 216 h; in short: as §1
Hepatitis B virus [31] = test: Antiviral activity against Hepatitis B virus infected in human HepG2.2.15 cells assessed as inhibition of HBsAg secretion at 300 uM after 3 days by ELISA; type: functional; conditions: HepG2 2.2.15, 72 h; in short: as §1
Hepatitis B virus [32] = test: Antiviral activity against Hepatitis B virus infected in human HepG2.2.15 cells assessed as inhibition of HBeAg secretion at 300 uM after 6 days by ELISA; type: functional; conditions: HepG2 2.2.15, 144 h; in short: as §1

COc1cc(/C=C/C(=O)O/N=C/c2cccs2)cc(OC)c1OC
inhibition at 75 µM (Hepatitis B virus [1]): 20.9%
inhibition at 150 µM (Hepatitis B virus [2]): 46.3%
inhibition at 75 µM (Hepatitis B virus [3]): 31.6%
viability at 150 µM (Hepatitis B virus [4]): 92.6%
Ratio CC50/IC50 [5]: 4.36
inhibition at 150 µM (Hepatitis B virus [6]): 11.3%
viability at 300 µM (Hepatitis B virus [7]): 79.9%
inhibition at 300 µM (Hepatitis B virus [8]): 15.3%
inhibition at 75 µM (Hepatitis B virus [9]): 26.3%
inhibition at 150 µM (Hepatitis B virus [10]): 46.4%
inhibition at 37.5 µM (Hepatitis B virus [11]): 24.8%
CC50 at 216 h [12]: 857 µM
inhibition at 37.5 µM (Hepatitis B virus [13]): 17.1%
inhibition at 75 µM (Hepatitis B virus [14]): 30.9%
viability at 75 µM (Hepatitis B virus [15]): 93.4%
inhibition at 150 µM (Hepatitis B virus [16]): 35.6%
viability at 37.5 µM (Hepatitis B virus [17]): 100%
inhibition at 300 µM (Hepatitis B virus [18]): 56%
pIC50 (Hepatitis B virus [19]): 3.71
pIC50 (Hepatitis B virus [20]): 3.68
inhibition at 75 µM (Hepatitis B virus [21]): 30.6%
inhibition at 37.5 µM (Hepatitis B virus [22]): 20.6%
Ratio CC50/IC50 [23]: 4.1
inhibition at 150 µM (Hepatitis B virus [24]): 44.4%
inhibition at 300 µM (Hepatitis B virus [25]): 55.1%
inhibition at 37.5 µM (Hepatitis B virus [26]): 21.9%
inhibition at 37.5 µM (Hepatitis B virus [27]): 17.1%
inhibition at 75 µM (Hepatitis B virus [28]): 8.64%
inhibition at 150 µM (Hepatitis B virus [29]): 28.2%
inhibition at 300 µM (Hepatitis B virus [30]): 57.7%
inhibition at 300 µM (Hepatitis B virus [31]): 44.7%
inhibition at 300 µM (Hepatitis B virus [32]): 33.1%
